Reference: ChEMBL document CHEMBL5058577, “EUbOPEN Chemogenomics Library 2 (Multiplex)” (2022)

Tested on: U2OS
Assay: Multiplex assay against U2OS
Assay type: toxicity, cell-based
Settings: human
Outline: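 Cells stained live at seeding with Hoechst33342, BioTracker Green Microtubule Cytoskeleton Dye, MitoTracker Red and Annexin V Alexa Fluor 680 were imaged on a CQ1 microscope at 37°C and 5% CO2 after compound addition. Their classification by CellPathfinder machine-learning gating ran from Hoechst high-intensity objects versus normal cells, to healthy, pyknosed or fragmented nuclei among normal cells, to mitotic or apoptotic among pyknosed cells. Tubulin, mitochondrial-mass and membrane-permeability phenotypes are per cents of healthy-nucleus cells.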

[1] = 12 h, 1 µM, compound concentration 1 uM, replicate 1
[2] = 12 h, 1 µM, compound concentration 1 uM, replicate 2
[3] = 12 h, 10 µM, compound concentration 10 uM, replicate 1
[4] = 12 h, 10 µM, compound concentration 10 uM, replicate 2
[5] = 24 h, 1 µM, compound concentration 1 uM, replicate 1
[6] = 24 h, 1 µM, compound concentration 1 uM, replicate 2
[7] = 24 h, 10 µM, compound concentration 10 uM, replicate 1
[8] = 24 h, 10 µM, compound concentration 10 uM, replicate 2
[9] = 48 h, 1 µM, compound concentration 1 uM, replicate 1
[10] = 48 h, 1 µM, compound concentration 1 uM, replicate 2
[11] = 48 h, 10 µM, compound concentration 10 uM, replicate 1
[12] = 48 h, 10 µM, compound concentration 10 uM, replicate 2

Which “Population Apoptotic (%)” value [1] does the source give for COc1ccccc1N1CCN(C[C@@H](C(=O)NC(C)(C)C)c2ccccc2)CC1.Cl.Cl here?
Its value is 73%.

What about the “Population Fragmented Nuclei (%)” value [1] of the same compound?
The value was 29%.

And the “Population Healthy Nuclei (%)” value [1]?
Its value is 65%.

What about the “Population Hoechst High Intensity Objects (%)” value [1] of the same compound?
The value was 2%.

And the “Population Membrane Permeable-Phenotype (%)” value [1]?
Its value is 5%.

What about the “Population Mitochondria Different-Phenotype (%)” value [1] of the same compound?
The value was 3%.

What about the “Population Mitotic Cells (%)” value [1] of the same compound?
Its value is 26%.

What about the “Population Normal (%)” value [1] of the same compound?
The value was 97%.

What about the “Population Pyknosed Nuclei (%)” value [1] of the same compound?
Its value is 5%.

And the “Population Tubulin-Different-Phenotype (%)” value [1]?
The value was 1%.

What about the “Total Cell Count” value [1] of the same compound?
The value was 281.

And the “Population Apoptotic (%)” value [2]?
The value was 66%.

What about the “Population Fragmented Nuclei (%)” value [2] of the same compound?
The value was 14%.

What about the “Population Healthy Nuclei (%)” value [2] of the same compound?
The value was 80%.

And the “Population Hoechst High Intensity Objects (%)” value [2]?
The value was 1%.

And the “Population Membrane Permeable-Phenotype (%)” value [2]?
The value was 7%.

And the “Population Mitochondria Different-Phenotype (%)” value [2]?
The value was 2%.

What about the “Population Mitotic Cells (%)” value [2] of the same compound?
The value was 33%.

And the “Population Normal (%)” value [2]?
The value was 98%.

What about the “Population Tubulin-Different-Phenotype (%)” value [2] of the same compound?
Its value is 3%.

What about the “Total Cell Count” value [2] of the same compound?
Its value is 114.

And the “Population Apoptotic (%)” value [3]?
The value was 46%.

And the “Population Fragmented Nuclei (%)” value [3]?
Its value is 35%.

And the “Population Healthy Nuclei (%)” value [3]?
The value was 49%.

What about the “Population Hoechst High Intensity Objects (%)” value [3] of the same compound?
The value was 3%.

And the “Population Membrane Permeable-Phenotype (%)” value [3]?
Its value is 41%.

And the “Population Mitochondria Different-Phenotype (%)” value [3]?
The value was 41%.

What about the “Population Mitotic Cells (%)” value [3] of the same compound?
The value was 53%.

And the “Population Normal (%)” value [3]?
The value was 96%.

What about the “Population Pyknosed Nuclei (%)” value [3] of the same compound?
Its value is 14%.

And the “Population Tubulin-Different-Phenotype (%)” value [3]?
Its value is 41%.

What about the “Total Cell Count” value [3] of the same compound?
The value was 226.

And the “Population Apoptotic (%)” value [4]?
Its value is 50%.

And the “Population Fragmented Nuclei (%)” value [4]?
The value was 17%.

What about the “Population Healthy Nuclei (%)” value [4] of the same compound?
The value was 66%.

What about the “Population Hoechst High Intensity Objects (%)” value [4] of the same compound?
Its value is 0%.

And the “Population Membrane Permeable-Phenotype (%)” value [4]?
Its value is 49%.

What about the “Population Mitochondria Different-Phenotype (%)” value [4] of the same compound?
The value was 56%.

What about the “Population Mitotic Cells (%)” value [4] of the same compound?
Its value is 50%.

And the “Population Normal (%)” value [4]?
Its value is 99%.

What about the “Population Pyknosed Nuclei (%)” value [4] of the same compound?
The value was 15%.

And the “Population Tubulin-Different-Phenotype (%)” value [4]?
Its value is 64%.

And the “Total Cell Count” value [4]?
Its value is 102.

And the “Population Apoptotic (%)” value [5]?
The value was 68%.

And the “Population Fragmented Nuclei (%)” value [5]?
The value was 29%.

And the “Population Healthy Nuclei (%)” value [5]?
Its value is 62%.

And the “Population Hoechst High Intensity Objects (%)” value [5]?
The value was 3%.

And the “Population Membrane Permeable-Phenotype (%)” value [5]?
The value was 7%.

And the “Population Mitochondria Different-Phenotype (%)” value [5]?
The value was 1%.

And the “Population Mitotic Cells (%)” value [5]?
The value was 32%.

What about the “Population Normal (%)” value [5] of the same compound?
The value was 96%.

And the “Population Pyknosed Nuclei (%)” value [5]?
The value was 8%.

And the “Population Tubulin-Different-Phenotype (%)” value [5]?
The value was 3%.

And the “Total Cell Count” value [5]?
Its value is 320.

What about the “Population Apoptotic (%)” value [6] of the same compound?
The value was 80%.

And the “Population Fragmented Nuclei (%)” value [6]?
The value was 16%.

What about the “Population Healthy Nuclei (%)” value [6] of the same compound?
The value was 75%.

And the “Population Membrane Permeable-Phenotype (%)” value [6]?
Its value is 5%.

And the “Population Mitochondria Different-Phenotype (%)” value [6]?
The value was 6%.

And the “Population Mitotic Cells (%)” value [6]?
The value was 20%.

And the “Population Tubulin-Different-Phenotype (%)” value [6]?
Its value is 2%.

What about the “Total Cell Count” value [6] of the same compound?
The value was 129.

And the “Population Apoptotic (%)” value [7]?
Its value is 61%.

And the “Population Fragmented Nuclei (%)” value [7]?
The value was 38%.

And the “Population Healthy Nuclei (%)” value [7]?
Its value is 42%.

What about the “Population Hoechst High Intensity Objects (%)” value [7] of the same compound?
Its value is 5%.

And the “Population Membrane Permeable-Phenotype (%)” value [7]?
The value was 20%.

What about the “Population Mitochondria Different-Phenotype (%)” value [7] of the same compound?
The value was 33%.

And the “Population Mitotic Cells (%)” value [7]?
Its value is 38%.

And the “Population Normal (%)” value [7]?
Its value is 94%.

What about the “Population Pyknosed Nuclei (%)” value [7] of the same compound?
Its value is 18%.

What about the “Population Tubulin-Different-Phenotype (%)” value [7] of the same compound?
The value was 25%.

And the “Total Cell Count” value [7]?
The value was 235.

What about the “Population Apoptotic (%)” value [8] of the same compound?
The value was 70%.

What about the “Population Fragmented Nuclei (%)” value [8] of the same compound?
The value was 20%.

What about the “Population Healthy Nuclei (%)” value [8] of the same compound?
The value was 63%.

What about the “Population Membrane Permeable-Phenotype (%)” value [8] of the same compound?
The value was 39%.

What about the “Population Mitochondria Different-Phenotype (%)” value [8] of the same compound?
The value was 61%.

And the “Population Mitotic Cells (%)” value [8]?
The value was 29%.

What about the “Population Pyknosed Nuclei (%)” value [8] of the same compound?
Its value is 15%.

And the “Population Tubulin-Different-Phenotype (%)” value [8]?
Its value is 52%.

What about the “Total Cell Count” value [8] of the same compound?
Its value is 113.

What about the “Population Apoptotic (%)” value [9] of the same compound?
The value was 78%.

What about the “Population Fragmented Nuclei (%)” value [9] of the same compound?
The value was 21%.

What about the “Population Healthy Nuclei (%)” value [9] of the same compound?
The value was 66%.

And the “Population Hoechst High Intensity Objects (%)” value [9]?
Its value is 2%.

What about the “Population Membrane Permeable-Phenotype (%)” value [9] of the same compound?
Its value is 5%.

And the “Population Mitochondria Different-Phenotype (%)” value [9]?
Its value is 1%.

And the “Population Mitotic Cells (%)” value [9]?
Its value is 22%.

And the “Population Normal (%)” value [9]?
The value was 97%.

What about the “Population Pyknosed Nuclei (%)” value [9] of the same compound?
The value was 11%.

What about the “Population Tubulin-Different-Phenotype (%)” value [9] of the same compound?
Its value is 1%.

What about the “Total Cell Count” value [9] of the same compound?
Its value is 452.

And the “Population Apoptotic (%)” value [10]?
Its value is 83%.

What about the “Population Fragmented Nuclei (%)” value [10] of the same compound?
Its value is 16%.

What about the “Population Healthy Nuclei (%)” value [10] of the same compound?
Its value is 72%.

What about the “Population Hoechst High Intensity Objects (%)” value [10] of the same compound?
Its value is 4%.

And the “Population Membrane Permeable-Phenotype (%)” value [10]?
The value was 7%.

And the “Population Mitochondria Different-Phenotype (%)” value [10]?
The value was 2%.

And the “Population Mitotic Cells (%)” value [10]?
Its value is 16%.

And the “Population Normal (%)” value [10]?
The value was 95%.

What about the “Population Tubulin-Different-Phenotype (%)” value [10] of the same compound?
Its value is 4%.

What about the “Total Cell Count” value [10] of the same compound?
The value was 162.

What about the “Population Apoptotic (%)” value [11] of the same compound?
Its value is 58%.

What about the “Population Fragmented Nuclei (%)” value [11] of the same compound?
The value was 33%.

And the “Population Healthy Nuclei (%)” value [11]?
Its value is 44%.

What about the “Population Hoechst High Intensity Objects (%)” value [11] of the same compound?
Its value is 4%.

And the “Population Membrane Permeable-Phenotype (%)” value [11]?
Its value is 28%.

And the “Population Mitochondria Different-Phenotype (%)” value [11]?
Its value is 30%.

And the “Population Mitotic Cells (%)” value [11]?
Its value is 41%.

And the “Population Normal (%)” value [11]?
The value was 95%.

What about the “Population Pyknosed Nuclei (%)” value [11] of the same compound?
The value was 21%.

What about the “Population Tubulin-Different-Phenotype (%)” value [11] of the same compound?
The value was 21%.

What about the “Total Cell Count” value [11] of the same compound?
The value was 271.

What about the “Population Apoptotic (%)” value [12] of the same compound?
The value was 96%.

And the “Population Fragmented Nuclei (%)” value [12]?
Its value is 18%.

What about the “Population Healthy Nuclei (%)” value [12] of the same compound?
The value was 58%.

What about the “Population Hoechst High Intensity Objects (%)” value [12] of the same compound?
The value was 8%.

What about the “Population Membrane Permeable-Phenotype (%)” value [12] of the same compound?
The value was 43%.

And the “Population Mitochondria Different-Phenotype (%)” value [12]?
Its value is 29%.

And the “Population Mitotic Cells (%)” value [12]?
Its value is 4%.

And the “Population Normal (%)” value [12]?
The value was 91%.

What about the “Population Pyknosed Nuclei (%)” value [12] of the same compound?
Its value is 22%.

And the “Population Tubulin-Different-Phenotype (%)” value [12]?
The value was 35%.

And the “Total Cell Count” value [12]?
Its value is 121.
